# Compound activity (PubChem)
# Sampled rows, rich in hits. Any-hit rate of the full collection: about 1.7%.
# PP1 inh = blocks human PP1-alpha phosphatase, a PP5 counter-screen | P62136 | purified PP1alpha, OMFP fluorescence | inhibition, % at 6.7 µM | 320,000 tested, 0.9% active;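 active = inhibition above the mean inhibition of all tested compounds plus 3 SD, computed separately for each screening campaign, cut at about 15% in these data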
# GASC-1 inh = human JMJD2C demethylase inhibition; Q9H3R0; GST-JMJD2C(1-420) H3K9me3 demethylation, DELFIA europium; inhibition, % at 2.35 µM; 330,000 tested, 0.069% active; AID 2099;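 active = more than half of a compound's replicate wells show inhibition beyond 50%, single wells judged on their own value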;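 note: signal counts dimethyl H3K9 product captured on neutravidin plate; 0% = median of DMSO wells and 100% = 0.3 times that DMSO median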
# Target sequence (Q9H3R0 1-420 limits assumed): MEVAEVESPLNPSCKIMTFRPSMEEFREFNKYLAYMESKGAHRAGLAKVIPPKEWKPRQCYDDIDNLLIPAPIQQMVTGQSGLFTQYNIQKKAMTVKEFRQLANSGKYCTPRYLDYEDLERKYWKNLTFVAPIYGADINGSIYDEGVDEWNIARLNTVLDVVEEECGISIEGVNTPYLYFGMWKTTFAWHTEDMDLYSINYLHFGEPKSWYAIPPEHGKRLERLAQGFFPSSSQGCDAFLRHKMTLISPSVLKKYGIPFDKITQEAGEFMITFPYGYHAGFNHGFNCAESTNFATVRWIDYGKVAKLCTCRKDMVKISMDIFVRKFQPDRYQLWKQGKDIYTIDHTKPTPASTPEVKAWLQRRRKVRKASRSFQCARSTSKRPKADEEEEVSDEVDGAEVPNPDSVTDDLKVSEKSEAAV
# HTR2A ag = agonists of mouse serotonin 5-HT2A receptor (HTR2A). CHO-K1 mHTR2A beta-arrestin complementation, luminescence; percent of 30 µM serotonin response. AID 624169. activation, % at 7.6 µM. 360,000 tested, 0.66% active. P35363;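 active = activation above a run cutoff, the mean activation of all tested compounds plus 3 SD, cut at about 14% in these data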;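 note: 0% = plate median of compound wells and 100% = 30 µM serotonin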
# PP5 inh = PP5 (human) phosphatase inhibition. inhibition, % at 6.7 µM. P53041. 320,000 tested, 0.18% active. purified PP5c, OMFP substrate fluorescence;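 active = inhibition above the campaign's mean inhibition across all tested compounds plus 3 SD, cut at about 9.5% in these data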;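 note: 0% = DMSO only and 100% = 100 µM cantharidin control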
# T cell HTS = modulates CD8 T cell binding to vesicles | 2C CD8+ T cell-vesicle binding, flow cytometry; stronger effect = lower value | response (vesicle binding), % at 7 µM | 330,000 tested, 0.068% active | AID 2052;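 active = response, share of CD8 T cells binding vesicles, and their 90th percentile fluorescence all below set limits, cut at about 80% in these data, passing the limit was not always enough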;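 note: values below 100% mean blocked vesicle binding to the CD8+ T cells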
#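 Assay system – 2C mouse CD8+ T cells · Also added – QL9-loaded Drosophila micro-vesicles · Timing – Cell–vesicle co-incubation 1.5 h at 37 °C, staining 20 min on ice · Signal – flow cytometry of vesicle-bound cells · Measure – percent CD8+ FL2 mean versus row control · Controls – Peptide-free naked vesicles (low) and QL9 vesicles with 0.7% DMSO vehicle (high)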
# PP1 confirm = human PP1 phosphatase inhibition, confirmation; inhibition, % at 6.7 µM; shares compounds with PP1 inh; purified PP1alpha, OMFP substrate fluorescence; AID 2358; 1,900 tested, 52% active;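 active = mean PP1 inhibition above a set limit taken from the earlier primary screen, cut at about 15% in these data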
# PP5 inh counter = counter-screen for PP1 inhibitors: human PP5 phosphatase inhibition | shares compounds with PP1 inh | purified PP5c, OMFP fluorescence | inhibition, % at 6.7 µM | 1,900 tested, 4% active | AID 2360;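 active = mean PP5 inhibition over triplicate wells above about 9.5% taken from the earlier PP1 screen, limit read from the data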
# * hit, by the source's call; i = inactive; / = no result given.
SMILES,PP1 inh,GASC-1 inh,HTR2A ag,PP5 inh,T cell HTS,PP1 confirm,PP5 inh counter
Cc1nn(Cc2c(Cl)cccc2Cl)c(Cl)c1/C=C/C(=O)OCC(=O)NCC(F)(F)F,-3,-3,-3,-7,186,/,/
COC(=O)C1=C(CSc2nc3c(cc2C#N)CN(C)CC3)OC(N)=C(C#N)C1c1ccccc1F (configuration not stated),18*,13,-1,3,322,5,4
N#Cc1c(=O)c2nc(NCCCO)ncc2n2c(=O)c3ccccc3[nH]c12,20*,14,2,5,118,17*,1
Fc1ccccc1NC(=S)NCCc1cccc(Cl)c1,/,1,-10,/,i,/,/
Cc1ccccc1Oc1nc(-c2ccccn2)nc2ccccc12,20*,-4,-8,3,182,16*,0
c1ccc(-c2nc(NCc3ccco3)c3ccccc3n2)nc1,26*,-1,-6,1,254,24*,-2
Cc1nnc(NC(=O)c2ccc(S(=O)(=O)N(C)Cc3ccccc3)cc2)o1,38*,-22,-2,6,240,30*,3
O=c1c2c(nc3cc(-c4ccccc4)[nH]n13)CCS2,1,4,-2,3,276,/,/
CCOC(=O)Cc1csc(NC(=O)c2sc3nc4cc(C)ccc4cc3c2N)n1,28*,11,5,1,206,33*,-2
O=C(NNc1nc2ccc(Cl)cc2s1)c1cc(-c2cccs2)nc2ccccc12,25*,-10,-5,2,350,30*,-4
COc1cc(-c2nc(C(=O)NCC3CCCO3)cc3c2[nH]c2ccccc23)cc(OC)c1OC (configuration not stated),0,-14,9,8,194,/,/
CCOc1ccc(-n2c(Cc3cc(=O)[nH]c(=O)[nH]3)nnc2SC(C)C(=O)OC)cc1 (configuration not stated),-1,-12,3,-1,267,/,/
NC1=NC[C@H](CC2CCCCC2)N1CCc1cc(C(F)(F)F)cc(C(F)(F)F)c1,18*,2,-5,3,176,-2,3
COc1ccc(O)c(C(=O)c2cc(SCC(=O)O)c3nc4sc5c(c4c(=O)n3c2)CCCC5)c1,29*,4,-3,2,188,19*,-3
CCO[C@@H]1OC(C(=O)O)=C[C@H](c2ccccc2)[C@H]1CCCO,0,2,3,1,/,/,/
Cc1ccc(C)c(S(=O)(=O)N2CCN(C(=O)CCC(=O)NCc3ccc(Cl)cc3Cl)CC2)c1,/,/,-5,/,/,/,/
CCOC(=O)c1c2ccccc2[n+]([O-])n1[C@@H](C)C(N)=O,-3,11,6,0,590,/,/
CCOC(=O)c1cn(C2CC2)c2c(F)c(F)c(F)cc2c1=O,7,24,2,0,303,/,/
COc1ccccc1CN1CCNC(=O)C1CC(=O)NCCOc1cccnc1 (configuration not stated),-4,0,2,-1,376,/,/
CCOc1ccc(N2CSC3=C(C#N)C(c4ccco4)CC(=O)N3C2)cc1 (configuration not stated),31*,-15,6,4,221,13,13*
CN(C)C(=N)c1n[nH]nc1SCc1ccc(Cl)c(Cl)c1,25*,-7,-1,-1,292,-3,-6
CC(C)(C)n1nnnc1C(c1ccccc1OC(F)(F)F)N1CCN(C/C=C/c2ccccc2)CC1 (configuration not stated),/,/,-5,/,/,/,/
CC(=O)Nc1ccc(NC(=O)CSc2ncc(C(=O)Nc3ccc(F)cc3)c(=O)n2C)cc1,3,-5,3,1,857,/,/
Cc1ccccc1NC(=O)c1c(Cl)nc(C)c(Cl)c1C,-1,5,7,3,273,/,/
O=C(Nc1ccc(S(=O)(=O)Nc2nccs2)cc1)c1ccc(S(=O)(=O)N2CCOCC2)cc1,-2,-3,-2,2,266,/,/
SMILES,PP1 inh,GASC-1 inh,HTR2A ag,PP5 inh,T cell HTS,PP1 confirm,PP5 inh counter
Cc1nn(-c2ccccc2)c(Cl)c1/C=N/Nc1ccc(S(=O)(=O)Nc2ccccc2C(=O)O)cc1[N+](=O)[O-],20*,-4,-2,3,196,11,-2
COC(=O)c1cc2c(C)c(C)c3ccccn3c-2c1C(=O)OC,-2,-3,11,1,476,/,/
O=C(COC(=O)COc1ccccc1F)Nc1ccc2c(c1)OCO2,-4,-7,-8,2,552,/,/
CCCCNS(=O)(=O)c1ccc(NC(=O)c2c(-c3ccccc3Cl)noc2C)cc1,5,4,-9,3,285,/,/
CCOC(=O)c1cnc(-n2nc(C)cc2C)nc1NNc1ncc(-c2ccccc2)cn1,23*,-10,/,3,849,22*,-2
O=S(=O)(Cc1cc(NCc2ccccc2)nc(-c2ccccn2)n1)c1ccccc1,39*,-5,1,1,219,46*,0
C=CCOc1ccc(/C=C2\SC(=S)N(NS(=O)(=O)c3ccc(C)cc3)C2=O)cc1,25*,9,2,2,261,17*,-1
CN(Cc1ccccc1)CC(O)COc1ccc(CNCCCOc2cccnc2)cc1 (configuration not stated),0,-1,0,-1,355,/,/
Cc1ccc(OCC(=O)Nc2nc(-c3ccccn3)cs2)c(C)c1,43*,2,-2,7,654,41*,-3
Cc1ccc(C(=O)O/N=C/c2c(N3CCOCC3)n(C)c3ccccc23)cc1,21*,3,1,3,308,-1,1
Cn1cc(C(=O)N/N=C/c2c(O)ccc3ccccc23)ccc1=O,27*,1,0,-1,402,29*,-3
Clc1nn2cnnc2c2ccccc12,-4,2,8,2,216,/,/
COC(=O)c1ccccc1S(=O)(=O)N1CCC(C(=O)NC2CCCCC2C)CC1 (configuration not stated),-3,3,4,2,319,/,/
